How the values were obtained:
MS2 coat protein [1] = assay: apparent Kd, MS2 coat protein; higher = weaker binding; RNA-MaP array
Outline: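 Fluorescently labeled MS2 coat protein, from 1.5 nM to 3 μM, was incubated at room temperature with designed RNAs transcribed on an Illumina sequencing chip from sequenced DNA templates. Times ran from 0.8–1.5 h at the lowest concentrations to 10–20 min at the highest, in Tris-HCl pH 7.5 buffer with KCl, MgCl2, BSA, DTT, tRNA and Tween20, with or without input ligand. Each apparent Kd is the median of per-cluster binding-curve fits, and designs with fewer than 10 measured clusters were excluded.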

MS2 coat protein [2] = assay: apparent Kd, MS2 coat protein; higher = weaker binding; RNA-MaP array; FMN 200 µM where present
Outline: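 Binding was read on Illumina sequencing-chip clusters where stalled E. coli RNA polymerase had transcribed each design. A titration of SNAP-549-labelled MS2 coat protein began at 0.7 or 1.5 nM and doubled to 3 µM, once without ligand and once with constant ligand, in 100 mM Tris-HCl pH 7.5, 80 mM KCl, 4 mM MgCl2, BSA, DTT, yeast tRNA and Tween-20. The apparent Kd is the median of filtered per-cluster binding-curve fits, based on green signal normalised to red-channel RNA signal and control-cluster median Fmax.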

[3] = designed as: OFF switch for flavin mononucleotide, no ligand
[4] = ligand present: flavin mononucleotide, designed as: OFF switch for flavin mononucleotide
[5] = designed as: ON switch for flavin mononucleotide, no ligand
[6] = ligand present: flavin mononucleotide, designed as: ON switch for flavin mononucleotide
[7] = designed as: ON switch for theophylline, no ligand
[8] = ligand present: theophylline, designed as: ON switch for theophylline

Sequence	apparent Kd (MS2 coat protein [1]; [3])	apparent Kd (MS2 coat protein [1]; [4])	apparent Kd (MS2 coat protein [1]; [5])	apparent Kd (MS2 coat protein [1]; [6])	also measured
UCCUCGUUAGGAUAUGCCCACAUACACAGUUGUGAACUCUGGCAGAAGGAACAUGAGGAUCACCCAUGUAUAUA	89.3 nM	230 nM	–	–	–
CUUACUCGUCUAGGAUAUCGAAUGCCAACAUGAGGAUCACCCAUGUGUGGGUUGAUCGUCUAGGCCGAGAAGGAGACUGCAAUC	8.88 nM	18.1 nM	–	–	–
AGCUGGGCUGAGAAGGCGUAUCGCUGUUAAGUGACAUGAGGAUCACCCAUGUAAUUACGAGGCUACGAGGAUAUCAACUAUGGA	–	–	35.1 nM	15.5 nM	–
GACAGGAAAGGAUAUACAAAAUAGAUCAAACGCACACAAAGACAUGAGGAUCACCCAUGUAGAAGGUACUGACA	11.3 nM	9.76 nM	–	–	–
AGGAGCGGAAUAGGAUAUUGUAGAUAUAUCAAACAAGAAGGAUUAGCUAACAUGAGGAUCACCCAUGUGGGAUCAAACUCACUC	82.7 nM	127 nM	–	–	–
GUCCUUAUAACAUGAGGAUCACCCAUGUAAUUCAAUCUGCGAGAGGAUAUGUCUGAGCAUCCCACACAGAAGGCUCCGGAACAG	22.8 nM	20.1 nM	–	–	–
GAAAACGAUCCCAAUACAUGAGGAUCACCCAUGUGGUGCAGUCAGGAUAUCACUACACCAAAACUUGAGAAGGGACACAUCGCC	347 nM	318 nM	–	–	–
GGGUUAAAGCAGAAGGGUUACGGACAAAAUUAAACAGGAUAUGCCGUAAUACAUGAGGAUCACCCAUGUCAUACGUCAUCAGGG	–	–	18.9 nM	16 nM	–
CGUGGGUGUGAGCCACAUGAGGAUCACCCAUGUCACAACGUGAGAAGGAACAGGCCCUGUGUCGGUUAGGAUAUCAAACCCUUA	142 nM	27.3 nM	–	–	–
CAUUUACAUGAGGAUCACCCAUGUUAGUAAUGCUGAGGAUAUGGUCCACGCUCCUAUUUACCAGAAGGCAGUCUUG	–	–	19.2 nM	13.8 nM	–
AUGUAGUGCGAGAAGGACUCCCUCUUACACAUGAGGAUCACCCAUGUGCCCUCAAGCUAGACCGAGUAGGAUAUCGACCGCGCC	60 nM	43.6 nM	–	–	–
UACAUACAUGAGGAUCACCCAUGUUGCGAUACCAGCGAAAGAGACCGCCCUUGGCAGCGCUCAUUUAGUUCCAUUCUUGAUCGAA	–	–	–	–	apparent Kd (MS2 coat protein [1]; [7]): 14.3 nM; apparent Kd (MS2 coat protein [1]; [8]): 25.1 nM
GAUGGUGUCAAGGAUAUUCCUAGCGGCUCGUUCGAAGAAGGUGAUACAUGAGGAUCACCCAUGUCCCUCCAUUU	18.2 nM	16.9 nM	–	–	–
GAGCGACUAUGAGAUUGGACAUGAGGAUCACCCAUGUGAGACAGAAGGGCCUUGGCGCCCGUGAGGCAGGAUAUGUACCAAGCA	–	–	27.4 nM	19.6 nM	–
AUUAUGCAGUGAGAGGAUAUCAUCGAUAAGACAUGAGGAUCACCCAUGUGUGUCAGGGUUACACAUGAGAAGGCUCACCAAACUUU	–	–	7.28 nM	7.49 nM	–
UGUCGAUGAUCCAAGGAUAUAUGGAUGCUGACAUGAGGAUCACCCAUGUCCCGAGAAAUCAUUAAAUAGAAGGUGGGCUAUGGCAA	–	–	45.9 nM	21.2 nM	–
UGGAAUGUGCAAGGAUAUUGGCGGUGUGGAAUAGAAUCACUCGAACAUGAGGAUCACCCAUGUUGCAAGAAGGUGCGGGAACGA	38.2 nM	33.5 nM	–	–	–
ACCCAACAUGAGGAUCACCCAUGUGCAUGCCUCGGAGGAUAUGACCUCAUUCAUCUUUGAUCAGAAGGCCGAUCGC	–	–	113 nM	26 nM	–
GUUGCACAUGAGGAUCACCCAUGUUUGGAUACCAGUCUCUGUAAUGACCCUUGGCAGCCACCAUAGACGCUUGAGUAGAGCCUGA	–	–	–	–	apparent Kd (MS2 coat protein [1]; [7]): 15 nM; apparent Kd (MS2 coat protein [1]; [8]): 16 nM
GACAACCACAUGAGGAUCACCCAUGUUUACAUACACAAGGGAAGAAGGGAACCUAAAGGAUCAAAUCAGGAUAUUCGUAUUGUA	–	–	27 nM	19.5 nM	–
AAACAUGCGUGAGAGGAUAUGUCAUUAAUAACAUGAGGAUCACCCAUGUUCGAUGAUUGAAAUAAACAGAAGGCUCCGGUCUGUAA	–	–	27 nM	18.7 nM	–

Sequence	apparent Kd (MS2 coat protein [1]; [3])	apparent Kd (MS2 coat protein [1]; [4])	apparent Kd (MS2 coat protein [1]; [5])	apparent Kd (MS2 coat protein [1]; [6])	also measured
AGGCGCAACGUAGGAUAUACCGGCAUUGUCCAAGUAGAAGGACGUUGUGAUCGCUAGGUAACAUGAGGAUCACCCAUGUCUUAC	–	–	6.96 nM	5.8 nM	–
AUUACAGACUACGGCGAUACAUGAGGAUCACCCAUGUCGAGUUAGGAUAUGCAACAAUACGGCCUGCAGAAGGAACCAAGAGGG	35.1 nM	32.3 nM	–	–	–
CGUUAAGAAUCGGCCGCCACUCCAUACGUGUGAAUCGCGGAUCGACAUGAGGAUCACCCAUGUCGGAGGACCGGGAUCCUCUUUC	–	–	–	–	apparent Kd (MS2 coat protein [1]; designed as: ON switch for tryptophan, no ligand): 35 nM; apparent Kd (MS2 coat protein [1]; ligand present: tryptophan, designed as: ON switch for tryptophan): 23.3 nM
AAUGAAAAGCAGAAGGCCUUAGCAAGUCGUAGAGGAGGAUAUGCGUACGCGGGUUGGCCAACAUGAGGAUCACCCAUGUCACCA	22.4 nM	26.3 nM	–	–	–
GUGACACAUGAGGAUCACCCAUGUCAGGAUAUAGGUCAGCAAAGUAACCAUGACGAGACUAGAAGGGACGCGUG	30.5 nM	22.5 nM	–	–	–
UCGCCGCUGGAGACAUGAGGAUCACCCAUGUGGUCUUUCGUAAGAAGGUGCCUAUAGAACUUUUGCAAGGAUAUUACGCCGGAG	217 nM	113 nM	–	–	–
GUGCCAAAAGAGGAUAUAUUGACGAUGAUUCGCAUAGAAGGCUUUACAUGAGGAUCACCCAUGUGGGAGUGAUC	614 nM	184 nM	–	–	–
UCCAGCAACGAGAAGGUACACAUGAGGAUCACCCAUGUCCGUUGACCGUCUCCAUGGGCGAUGGGUAAGGAUAUCGGGCAGAUG	–	–	68.9 nM	49.4 nM	–
GACAUGAGGAUCACCCAUGUAUGUGGGACUGCGCAUUGAUACUAGGAUAUCUGCCCAGACGUGUGAGAGAAGGAGUACGGUAAA	–	–	74.7 nM	56 nM	–
UCAAGUGAACCAUGGAAACAUUCAAUAGAUACCAGCAUUAAAACCUGCCCUUGGCAGCUAUGAACAUGAGGAUCACCCAUGUGAA	–	–	–	–	apparent Kd (MS2 coat protein [1]; designed as: OFF switch for theophylline, no ligand): 18.5 nM; apparent Kd (MS2 coat protein [1]; ligand present: theophylline, designed as: OFF switch for theophylline): 71.4 nM
ACAAGCCGAGGAUAUACAAGAAAGGCAAGACUGAUAAGAUAACAUGAGGAUCACCCAUGUAGAAGGCGGAAUAC	10.4 nM	14.1 nM	–	–	–
AAUAGAGCACUAGGAUAUGUUUCGUGUGCAGGUGGACAUGAGGAUCACCCAUGUAUAUGUUCAAGACAGAAGGAGACAGAUGAA	59.2 nM	38.4 nM	–	–	–
GUGGCACUCCUAGGAUAUUCACCUUGCGUAGAAAGACAUGAGGAUCACCCAUGUGUCUCUUAUUUGAAGAAGGAGGAACCUCGG	–	–	12.7 nM	13 nM	–
GUAUGAGCGAUAGGAUAUACUGGGAUUGAAUGGGUAGAAGGAUUUCUUGUGGGAAAGACAUGAGGAUCACCCAUGUCGCGGACC	–	–	–	–	apparent Kd (MS2 coat protein [2]; [5]): 255 nM; apparent Kd (MS2 coat protein [2]; [6]): 165 nM
GUACGUGGACAGAAGGUGACAUGAGGAUCACCCAUGUUAGUUGAGGUACCAGCGAUCUGCGUGAUUGAGGAUAUGUCUGCGGGC	–	–	–	–	apparent Kd (MS2 coat protein [2]; [3]): 11.9 nM; apparent Kd (MS2 coat protein [2]; [4]): 13.8 nM
UUUUUACAUGAGGAUCACCCAUGUCAGGAUAUUCUUAUAUUUUAUUAUUUUAUUUUUUGAAGAAGGGACUAUUA	–	–	–	–	apparent Kd (MS2 coat protein [2]; [3]): 118 nM; apparent Kd (MS2 coat protein [2]; [4]): 70.5 nM
GAAAAACAUGAGGAUCACCCAUGUGAGAAUAUGGGAGGAUAUUCAAAGACGAAAGUCAAAGAAGAAGGCCUAAAAG	–	–	–	–	apparent Kd (MS2 coat protein [2]; [5]): 153 nM; apparent Kd (MS2 coat protein [2]; [6]): 37.4 nM
GCAGCAUAUGCAGGAUAUCAGCACGUGUAGUGCUGAGAAGGGCACAUGAGGAUCACCCAUGUGAUCAAUUAAUAUUUAUGCUGC	–	–	–	–	apparent Kd (MS2 coat protein [2]; [3]): 7.98 nM; apparent Kd (MS2 coat protein [2]; [4]): 24.8 nM
GACUGCUGAGGAUAUACAUGAGGAUCACCCAUGUGCUUCAGCUACGAAAGUAGCAUUGGUAGAAGGUAGUAGUC	–	–	–	–	apparent Kd (MS2 coat protein [2]; [3]): 12.4 nM; apparent Kd (MS2 coat protein [2]; [4]): 22.4 nM
UUGGAGAUAGGAUAUACGAGGAGAGUUGAGGGAAGGUGAUGACAUGAGGAUCACCCAUGUAGAAGGAUCAGGAG	–	–	–	–	apparent Kd (MS2 coat protein [2]; [3]): 144 nM; apparent Kd (MS2 coat protein [2]; [4]): 87.2 nM

Reference: the EternaBench riboswitch data
